T cell modulator: modulates CD8 T cell binding to vesicles; 2C CD8+ T cell-vesicle binding, flow cytometry; stronger effect = lower value; response (vesicle binding), % at 7 µM; hit rate 0.068% among 330,000; AID 2052;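 active = response, share of CD8 T cells binding vesicles, and their 90th percentile fluorescence all below set limits, cut at about 80% in these data, passing the limit was not always enough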;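 also: values below 100% mean blocked vesicle binding to the CD8+ T cells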
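Test system: purified 2C TCR transgenic mouse naive CD8+ T cells. Probe or stimulus: QL9-peptide-loaded Drosophila micro-vesicles bearing Ld, ICAM-1 and B7-1. Incubation: binding step 1.5 h, 37 °C, antibody labelling 20 min, ice. Measured by: flow cytometry of vesicle-bound cells.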
Rce1 inhib: inhibitors of yeast Ras-converting enzyme; calls only; Q03530; yeast membranes, quenched prenylated peptide cleavage fluorescence; hit rate 0.27% among 290,000;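 active = fall in fluorescence gain of 50% or more versus controls, with final raw signal at or below 3038400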
Target sequence (Q03530 whole entry, looked up): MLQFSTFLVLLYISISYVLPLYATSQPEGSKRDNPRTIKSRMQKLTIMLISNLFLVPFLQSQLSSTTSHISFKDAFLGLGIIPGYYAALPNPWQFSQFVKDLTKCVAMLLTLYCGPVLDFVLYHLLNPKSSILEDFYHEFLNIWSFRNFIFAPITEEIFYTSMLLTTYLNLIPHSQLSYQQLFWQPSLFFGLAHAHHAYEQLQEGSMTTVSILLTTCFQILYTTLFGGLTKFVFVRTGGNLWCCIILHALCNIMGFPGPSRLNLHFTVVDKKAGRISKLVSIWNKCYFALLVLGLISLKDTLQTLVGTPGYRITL
UCH37 DUB inh: human UCH37 deubiquitinating enzyme inhibition; AID 588478; Q9Y5K5; hit rate 0.33% among 330,000; inhibition, % (test concentration not listed); purified proteasome/UCH37, Ub-AMC cleavage fluorescence;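 active = mean inhibition over replicate wells above about 20%, limit read from the data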
Target sequence (Q9Y5K5 whole entry, looked up): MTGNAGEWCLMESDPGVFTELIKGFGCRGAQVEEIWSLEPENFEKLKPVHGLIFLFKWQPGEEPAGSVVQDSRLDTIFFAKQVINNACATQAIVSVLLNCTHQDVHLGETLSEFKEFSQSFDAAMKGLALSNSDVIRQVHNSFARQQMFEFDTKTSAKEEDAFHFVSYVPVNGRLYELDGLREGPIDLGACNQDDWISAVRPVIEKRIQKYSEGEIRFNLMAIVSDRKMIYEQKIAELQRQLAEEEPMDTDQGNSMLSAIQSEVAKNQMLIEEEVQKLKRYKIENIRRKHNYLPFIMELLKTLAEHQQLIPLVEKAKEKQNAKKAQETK
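Material: Human UCH37 enzyme supplied as purified proteasome complex | Schedule: 30 min compound-proteasome preincubation then 25 min substrate reaction, room temperature | Detection: AMC fluorescence from Ub-AMC cleavage, excitation 355 nm, emission 460 nm | Benchmarks: Wells without proteasome as full block, compound-free enzyme plus substrate as uninhibited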
MEKK2mut PB1 HTS: signal of MEK5 binding to mutant human MEKK2 PB1 domain; percent response, % at 10 µM; hit rate 0.35% among 290,000; bead flow cytometry, Alexa488-MEK5 binding to MEKK2 mutant; in the data active = percent response above about 24%, passing the limit was not always enough
MEKK2wt PB1 HTS: raises or lowers MEK5 binding to wildtype human MEKK2 PB1 domain; Q9Y2U5; bead flow cytometry, Alexa488-MEK5 binding to MEKK2 WT; actives lie on both sides; binding response (% of control), % at 10 µM; hit rate 1.1% among 290,000; in the data active = binding response below about 67% or above about 130%
MEKK3 PB1 HTS: modulators (inhibitors or enhancers) of MEK5 binding to human MEKK3 PB1 domain; bead-based flow cytometry, Alexa488-MEK5 binding to MEKK3; actives lie on both sides; 0 = blocked by unlabeled MEK5, 100 = vehicle; binding response (% of control), % at 10 µM; hit rate 1.4% among 290,000; AID 1529;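 active = binding response more than 3 SD above or below the average of its plate-row segment, actives on both sides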;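 also: Alexa488 bead fluorescence after subtracting the streptavidin-only scavenger bead signal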
MEKK2wt confirm: raises or lowers MEK5 binding to wildtype human MEKK2, retest. shares compounds with MEKK3 PB1 HTS. bead flow cytometry, Alexa488-MEK5 binding to MEKK2 WT; actives lie on both sides. binding response (% of control), % at 10 µM. hit rate 2.4% among 5,900; in the data active = binding response below about 16% or above about 210%; inactive = in between
MEKK2mut confirm: signal of MEK5 binding to mutant human MEKK2, retest. shares compounds with MEKK3 PB1 HTS. bead flow cytometry, Alexa488-MEK5 binding to MEKK2 mutant. percent response, % at 10 µM. hit rate 2% among 5,900; in the data active = percent response mostly above about 71%, no sharp cut-off; inactive = mostly below about 38%;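 also: higher means compound restores mutant binding toward wildtype level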
MEKK3-MEK5 inh: confirmation of inhibitors of MEK5 binding to human MEKK3. bead flow cytometry, Alexa488-MEK5 binding to MEKK3; stronger effect = lower value. shares compounds with MEKK3 PB1 HTS. hit rate 1.8% among 5,900. binding response (% of control), % at 10 µM;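 active = binding response below 72% of control, or above a set upper limit, though filed actives all read lower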
Numbers stand for hits; . = inactive; / = no result shown; [ ] = another dose, or the depositor's remark. Shown are actives, neighbours in structure and some others; about 2.5% of the full set was active somewhere.

SMILES | T cell modulator | Rce1 inhib | UCH37 DUB inh | MEKK2mut PB1 HTS | MEKK2wt PB1 HTS | MEKK3 PB1 HTS | MEKK2wt confirm | MEKK2mut confirm | MEKK3-MEK5 inh
COC(=O)CCCCCCCCC(O)C[N+]1(C)CCOCC1 (stereo not given) | . | . | . | . | 27.0[inhibitor] | 22.0[inhibitor] | . | . | .
NC(=O)CC(NC(=O)c1cccc(Br)c1)c1ccc(N2CCC(N3CCCC3)CC2)c([N+](=O)[O-])c1 (stereo not given) | . | . | . | . | 153.0 | . | . | . | .
Cc1ccsc1C=NNC(=O)Cc1ccc([N+](=O)[O-])cc1 | / | / | . | / | / | / | / | / | /
N#Cc1nc(-c2ccccc2)oc1NCC1CCCO1 (stereo not given) | . | . | . | . | . | 147 | . | . | .
CC(=O)Nc1ccc(C=NOCC(=O)Nc2ccc(C)cc2)cc1 | / | / | . | / | / | / | / | / | /
COc1cc(/C=C/C(=O)Nc2ccncc2)cc(OC)c1OC | . | . | . | . | . | 146 | . | . | .
O=C(NCc1nc(-c2ccc(C(F)(F)F)cc2)no1)Nc1ccc(F)cc1F | . | . | . | . | . | 131.0 | . | . | .
COc1ccc(/C=C2\SC(=S)N(C(Cc3ccccc3)C(=O)O)C2=O)cc1 (stereo not given) | / | . | . | . | . | . | / | / | /
O=C(/C=C/c1cccc([N+](=O)[O-])c1)N1CCN(c2ccc(F)cc2)CC1 | . | . | . | . | . | 133.0 | . | . | .
N/C(Cc1ccc([N+](=O)[O-])cc1)=N\OC(=O)Cc1ccccc1 | . | . | / | . | . | 53[inhibitor] | . | . | .
O=[N+]([O-])c1ccc(C2=NN(c3ccccc3)C(c3ccco3)C2)cc1 (stereo not given) | / | . | . | 124.0 | 33.0 | . | . | . | .
O=[N+]([O-])c1cccc(S(=O)(=O)c2ccc(NCCOCCO)c([N+](=O)[O-])c2)c1 | . | . | . | . | . | . | / | / | /
O=C(N/N=C\c1cn[nH]c1-c1ccc(Cl)cc1)c1cccs1 | . | . | / | . | 60[inhibitor] | 71[inhibitor] | . | . | .
Cc1ccc(C(=O)OCc2nnc(-c3ccccc3)o2)s1 | . | . | . | / | / | / | / | / | /
COc1cccc(C(=O)NN=C2SCC(=O)N2Cc2ccc3c(c2)OCO3)c1 | / | / | . | / | / | / | / | / | /
COC(=O)CCCC1=CC2=C(c3ccccc3)C(=O)C(C)(OC(=O)C3CCCC3)C(=O)C2=CN1c1ccccc1 (stereo not given) | . | . | . | . | 154 | 128 | . | . | .
COc1cccc(Nc2nc3ccccc3n3nnnc23)c1 | . | . | . | . | 3.0[inhibitor] | 2.0[inhibitor] | . | . | .
COc1cc(C2NC(=O)NC(c3ccccc3)=C2C(C)=O)ccc1OCC#N (stereo not given) | . | . | . | . | . | . | / | / | /
Cc1c(C)n(C)c2ccc(C(=O)NCCCN3CCOCC3)cc12 | . | . | . | . | . | . | / | / | /
COCCNC(=O)Cn1c(=O)n(CCCCCC(=O)Nc2ccccc2)c(=O)c2sccc21 | . | . | . | . | . | 135 | . | . | .
COc1cc(C(=O)NCC(=O)NN=Cc2cccs2)cc(OC)c1OC | / | / | . | / | / | / | / | / | /
CSc1ncc(Cl)c(C(=O)Nc2ccccc2Br)n1 | . | . | . | . | . | . | / | / | /
CCN1C(=O)N(CC)C2C1N(CO)C(=O)N2CO (stereo not given) | . | . | . | . | . | 129.0 | . | . | .
O=C(O)c1c(C(=O)N2N=C3/C(=C/c4ccccc4)CCCC3C2c2ccccc2)cccc1[N+](=O)[O-] (stereo not given) | . | . | . | . | . | . | / | / | /
CC1CCN(C2=C(NS(=O)(=O)c3ccccc3)C(=O)c3ccccc3C2=O)CC1 | . | . | . | . | . | . | / | / | /
SMILES | T cell modulator | Rce1 inhib | UCH37 DUB inh | MEKK2mut PB1 HTS | MEKK2wt PB1 HTS | MEKK3 PB1 HTS | MEKK2wt confirm | MEKK2mut confirm | MEKK3-MEK5 inh
CN(C)CCCN(C(=O)CCSc1ccccc1)c1nc2cc3c(cc2s1)OCO3 | . | . | . | . | 153 | . | . | . | .
Cc1cc(=O)[nH]c(NN=Cc2ccc(OC(=O)c3ccco3)cc2)n1 | / | / | . | / | / | / | / | / | /
CCC(C)NC(=O)CCC(=O)Nc1ccc2nc(N3CCOCC3)cc(C)c2c1 (stereo not given) | . | . | . | . | . | . | / | / | /
CC1CCN(S(=O)(=O)c2ccc(NN=C(C#N)C(N)=O)cc2)CC1 | / | / | . | / | / | / | / | / | /
Cn1nnnc1SC(C(=O)Nc1ccc(F)cc1)c1ccccc1 (stereo not given) | . | . | . | . | . | . | / | / | /
O=[N+]([O-])c1ccc(/C=C/C2=NN(c3ccccc3)C(c3ccco3)C2)cc1 (stereo not given) | . | / | . | / | / | / | / | / | /
CCC(=NO)C(C)(C)/[N+]([O-])=C/c1ccc(Br)cc1 | / | / | . | / | / | / | / | / | /
Cc1ccccc1C(=O)Nc1cccc(C(=O)NN=Cc2ccc3c(c2)OCO3)c1 | / | / | . | / | / | / | / | / | /
Cc1ccc(CN2CCN(N=Cc3ccc(C(F)(F)F)cc3)CC2)c(C)c1 | / | / | . | / | / | / | / | / | /
O=C(Cc1ccc(Cl)cc1)NN=C1CCCc2ccccc21 | / | / | . | / | / | / | / | / | /
CCOc1cc(C=Nn2cnnc2)cc(Br)c1O | / | / | . | / | / | / | / | / | /
CCOC(=O)c1sc(NC(=O)CSc2nc3c(c(=O)n2-c2ccc(C)cc2)SCC3)c(C(=O)OCC)c1C | . | . | . | . | . | 71.0[inhibitor] | . | . | .
CCOc1ccc(C(=O)NCc2ccncc2)cc1 | . | . | . | . | . | . | / | / | /
O=C1NCCCC1C(=O)N1CCN(C(c2ccccc2)c2ccccc2)CC1 (stereo not given) | . | / | . | . | . | 82[inhibitor] | . | . | .
CC1=CC(C)(C)N(C(=O)Nc2ccccc2)c2ccccc21 | . | . | . | . | . | 43.0[inhibitor] | . | . | .
CCOC(=O)c1c(CSCc2ccccc2)oc2ccc(O)c(CN(C)C)c12 | . | . | . | . | 137.0 | . | . | . | .
CC12CCC(C(=O)N(CC(O)CN3CCCCCC3)C1=O)C2(C)C (stereo not given) | . | . | . | . | . | 145.0 | . | . | .
COc1ccc(Oc2ccc(C(F)(F)F)cc2NC(=O)c2ccc(F)cc2)cc1 | . | . | . | . | . | 133.0 | . | . | .
CSc1ccc(C=Nn2c(C)nc3ccccc3c2=O)cc1 | / | / | . | / | / | / | / | / | /
Cc1noc(C)c1COc1ccc(C(=O)OC(C)C(=O)Nc2ccc(S(=O)(=O)N3CCOCC3)cc2)cc1 (stereo not given) | . | . | . | . | . | 152.0 | . | . | .
C=CCNC(=S)N/N=C(\C)c1cc(OC)c(OC)c(OC)c1 | . | . | / | . | . | 137 | . | . | .
O=C(Nc1cc([N+](=O)[O-])ccc1F)C1CC1 | . | . | . | . | . | 130.0 | . | . | .

High-throughput results (PubChem BioAssay)
